Assay outcomes deposited in PubChem by several laboratories.
This is one part of a sample in which hits are shown more often than they occur.
UPR CHOP act: apoptotic UPR (CHOP) activation. CHO-CHOP luciferase reporter, luminescence; percent of tunicamycin response over DMSO baseline. 330,000 tested, 0.34% active. activation, % at 10 µM. AID 449763;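 active = at 10 µM dose, activation of 40% or more, normalized to positive control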
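Dosing – one dose, 10 µM in 0.5% DMSO · System – CHO-CHOP cells, stable luciferase reporter of PERK-eIF2a-CHOP signalling · Input – 500 cells/well · Control set – tunicamycin 10 µg/mL final as positive, DMSO-only wells as negative · Timing – 6 h compound treatment, 37 °C · Measure – % activation vs tunicamycin · Technique – luminescence read with Steady-Glo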
UCH37 inh: human UCH37 deubiquitinating enzyme inhibition | Q9Y5K5 | purified proteasome/UCH37, Ub-AMC cleavage fluorescence | inhibition, % (test concentration not listed) | 330,000 tested, 0.33% active | AID 588478;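 active = mean inhibition over replicate wells above about 20%, limit read from the data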
Target sequence (Q9Y5K5 whole entry, looked up): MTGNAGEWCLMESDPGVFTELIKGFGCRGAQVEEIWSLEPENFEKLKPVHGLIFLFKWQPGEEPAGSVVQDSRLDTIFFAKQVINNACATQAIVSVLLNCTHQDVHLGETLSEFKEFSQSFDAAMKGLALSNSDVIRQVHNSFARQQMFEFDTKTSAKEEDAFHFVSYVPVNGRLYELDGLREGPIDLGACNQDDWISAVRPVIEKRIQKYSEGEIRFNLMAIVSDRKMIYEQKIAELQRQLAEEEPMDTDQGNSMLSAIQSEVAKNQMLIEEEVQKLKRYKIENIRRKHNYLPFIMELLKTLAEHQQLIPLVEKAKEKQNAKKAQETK
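assay system = human UCH37 enzyme supplied as purified proteasome complex | amount = proteasome at 0.15 nM in the dispensed enzyme solution | schedule = 30 min compound-proteasome preincubation then 25 min substrate reaction, room temperature | measured by = fluorescence, ex 355 nm, em 460 nm | benchmarks = no-proteasome wells (full inhibition) and compound-free wells (no inhibition)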
XBP1 UPR activ: activators of adaptive arm of unfolded protein response (XBP1). CHO-XBP1 luciferase reporter, IRE1-XBP1 UPR activation, luminescence; percent of tunicamycin response, DMSO as zero. activation, % at 20 µM. 330,000 tested, 0.33% active;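 active = versus positive control, 20 µM dose yields 30% or more activation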
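Material: IRE1-XBP1 luciferase reporter CHO line / Quantity: one thousand reporter cells per well / Buffer or medium: F12 with 10% serum / Compound: 20 µM single concentration, DMSO 1% / Times: 6 h treatment, 37 °C / Detection: Steady-Glo luciferase glow luminescence, 10 min after reagent addition / Benchmarks: tunicamycin high, DMSO low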
CHOP inh: inhibitors of CHOP induction in ER stress response; CHO-K1 CHOP-promoter luciferase, tunicamycin-induced, 15-18 h; inhibition, % at 10 µM; 220,000 tested, 3.8% active;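 active = compounds that reduced the stress-induced luciferase reporter signal by more than about 70% of percent inhibition, limit read from the data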
Fh CTSL1 inh: cathepsin L1 inhibition, PFM18AAP counter-screen. recombinant F. hepatica cathepsin L1, Z-Leu-Arg-MCA fluorescence. inhibition, % at 5.96 µM. 300,000 tested, 0.49% active. AID 1906;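 active = inhibition above the mean of all tested compounds plus 3 SD, set per screening campaign, cut at about 17% in these data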
Hits are given with their value; n = inactive; x = no result shown; ! = repeats disagree.

SMILES	UPR CHOP act	UCH37 inh	XBP1 UPR activ	CHOP inh	Fh CTSL1 inh
Cc1ccc(Oc2cc(NC(=O)CCCn3nc([N+](=O)[O-])c(Cl)c3C)cc([N+](=O)[O-])c2)cc1	n	n	n	80.7	n
C/C(C=Nn1c(-c2ccco2)n[nH]c1=S)=C\c1ccco1	x	n	x	x	x
Cc1nn(C)cc1C=NNC(=O)c1ccc2c(c1)OCO2	x	n	x	x	x
CC1CC(C)CN(S(=O)(=O)c2cccc(C(=O)OCCN3CCCC3=O)c2)C1 (stereo not drawn)	n	n	n	n	18
CCCCCOc1ccc(Cl)cc1CN1CCOCC1	n	n	n	n	n
COc1cccc(C(=O)Nc2ccc(NC(C)=O)cn2)c1	n	n	n	n	20
O=C(CN1CCN(Cc2ccccc2Cl)CC1)NN=C/C=C/c1ccco1	x	n	x	x	x
Cc1ccc(C(=O)Nc2nnc(NC(=S)Nc3ccccc3)s2)cc1	n	n	n	70.2	n
Cc1c(NC(=O)C2CC(c3ccc(F)cc3)=NO2)c(=O)n(-c2ccccc2)n1C (stereo not drawn)	n	n	n	n	n
CCOC(=O)c1sc(NC(=O)c2ccc(S(=O)(=O)N3CCCCC3)cc2)nc1-c1ccccc1	n	n	n	84.4	n
O=C(NN=Cc1cccnc1)c1ccccc1O	x	n	x	x	x
O=S(=O)(c1cnccc1N1CCN(N=Cc2ccc(Br)cc2)CC1)N1CCCCC1	x	n	x	x	x
CCCCN(Cc1ccco1)C(=O)c1cc2c(=O)[nH]c3ccc(C)cc3c2s1	n	n	n	73	n
CS/C(=N\S(=O)(=O)c1ccccc1)c1ccccc1	n	x	n	n	n
Cc1cc(/C=C2/NC(=O)N(Cc3ccccc3F)C2=O)c(C)n1C(C)C	n	n	n	72	n
N#CC1=C(N)Oc2c(ccc3cccnc23)C1c1ccccc1 (stereo not drawn)	n	n	n	n	n
COC(=O)/C(=C1/Oc2ccc(C(C)(C)C)cc2S1)C(F)(F)F	n	n	n	n	n
CCC(=O)Nc1ccccc1-c1nnn(CC(=O)N2c3ccccc3CC2C)n1 (stereo not drawn)	n	n	n	76	n
CC(C)(C)c1cc(NC(=O)CCl)n(-c2ccccc2)n1	n	n	n	n	57
Oc1cccc(/C=N/Nc2cc(N3CCCC3)nc(N3CCCC3)n2)c1	n	x	n	79	n
COc1ccc(C=NNC(=O)c2ccc3c(c2)OCO3)cc1	x	n	x	x	x
Cc1cc(C=NNC(=O)C(=O)NCc2ccccn2)c(C)n1-c1cccc(Br)c1	x	n	x	x	x
Cc1cc(C(=O)COC(=O)c2ccc[nH]c2=O)c(C)n1-c1ccccc1	n	n	n	70	n
CN1CCN(CCC(=O)NN=C/C=C2\N(C)c3ccccc3C2(C)C)CC1	x	n	x	x	x
Cc1ccc(NC(=O)COc2ccc3oc4c(c3c2)CCCC4)nc1	n	n	n	76	n
SMILES	UPR CHOP act	UCH37 inh	XBP1 UPR activ	CHOP inh	Fh CTSL1 inh
COc1ccc(N=C2C(=O)N3c4c(cccc42)C(C)=CC3(C)C)cc1	n	n	n	79	n
COc1ccc(CCNC(=O)CC(C)=NNC(=O)C23CC4CC(CC(C4)C2)C3)cc1OC	x	n	x	x	x
CCN(CC)S(=O)(=O)c1ccc(Cl)c(NC(=O)c2ccccc2C)c1	n	n	n	n	n
O=C(CCl)NC1CCCc2ccccc21 (stereo not drawn)	n	n	n	n	27
O=C(NN=C1CCSC1)c1cccc([N+](=O)[O-])c1	x	n	x	x	x
Cn1[nH]c(-c2ccccc2)c(C=NO)c1=O	x	n	x	x	x
COc1ccc(C=NNC(=O)c2cccnc2)cc1CN1CCc2ccccc2C1	x	n	x	x	x
COc1ccc(C(=O)NN=Cc2ccc(OC)c(COc3ccc(F)cc3F)c2)cc1	x	n	x	x	x
Cc1nn(Cc2c(Cl)cccc2Cl)c(C)c1NC(=O)c1cnn2c(C(F)F)cc(-c3ccccc3)nc12	n	n	n	n	n
CC(=NNC(=O)c1ccccc1C)c1cccnc1	x	n	x	x	x
O=C(Nc1ccc(F)cc1)Nc1ccccc1F	n	n	n	n	n
Cc1cccc(N2CCN(C(=S)Nc3ccc4nc(N5CCN(C)CC5)cc(C)c4c3)CC2)c1C	x	n	x	105	x
CCCCCCSc1nnc(-c2cnn(-c3ccccc3)c2-n2cccc2)n1C	n	n	n	84	n
Nc1nc(N)c(N=O)c(OCC2CCCCC2)n1	n	n	n	x	104
O=Cc1c[nH]c2ccc(C(=O)c3ccccc3)cc12	n	n	n	x	18
CCN1CCN(Cc2ccc(NC(=O)c3ccc(C)c(NC(=O)c4nccnc4N)c3)cc2C(F)(F)F)CC1	n	n	n	79	n
Cc1ccc(CN2C(=O)N/C(=C\c3ccc(N4CCOCC4)cc3)C2=O)cc1	n	n	n	92	n
Cc1nn(Cc2ccc(Cl)c(Cl)c2)c(C)c1NC(=O)c1cc(CC(C)C)on1	n	n	n	93	n
Cc1cc(C(=O)COC(=O)c2ccc[nH]c2=O)c(C)n1-c1ccc(F)cc1	n	n	n	75	n
CC(C)(C)C1CCC2(CC1)SCC(=O)N2c1ccccc1 (stereo not drawn)	n	n	n	77	n
Cc1nc2ccccc2n1N=Cc1cccnc1	x	n	x	x	x
CC(CNCc1ccc2c(c1)OCO2)NCc1ccc2c(c1)OCO2 (stereo not drawn)	n	n	n	85.3	n
Cc1cc2ncn(/N=C/c3ccc(-c4ccccc4)o3)c2cc1C	n	x	n	77	n
COc1ccc(C=Nn2c(=O)[nH]c3c([nH]c4ccc(Br)cc43)c2=O)cc1CN1CCOCC1	x	n	x	x	x
CC(C)n1c(SCCCc2ccccc2)nc2c1c(=O)[nH]c(=O)n2C	x	n	x	97.0	x
SMILES	UPR CHOP act	UCH37 inh	XBP1 UPR activ	CHOP inh	Fh CTSL1 inh
NC(=O)CC(NC(=O)c1ccc(Br)cc1)c1ccc(N2CCN(c3ccc(F)cc3)CC2)c([N+](=O)[O-])c1 (stereo not drawn)	n	n	n	93.2	n
CCCCC/C=C\C/C=C\C/C=C\C/C=C\CCCC(=O)O	x	x	x	x	22.2
CCN(CC)S(=O)(=O)c1cccc(NC(=O)CC2CCCC2)c1	n	n	n	x	n
[O-][N+]1=c2ccc(Nc3ccccc3)cc2=NC12CCCCC2	x	n	x	n	20
CCOc1ccc(C=NNC(=S)Nc2c(C)cccc2C)cc1	x	n	x	x	x
COc1cc(-c2ccc(Nc3ccccc3C(=O)O)c(OC)c2)ccc1Nc1ccccc1C(=O)O	n	25	n	n	x
CCn1c(=O)cc(OCC(=O)N2CCc3ccccc32)c2ccccc21	x	n	x	85.3	x
Cn1c2ccccc2c(=O)n2c(=O)c3ccccc3cc12	n	x	n	n	107
CCOC(=O)C1=C(C)N=c2sc(=Cc3cccc([N+](=O)[O-])c3O)c(=O)n2C1c1ccccc1 (stereo not drawn)	x	n	x	x	x
NS(=O)(=O)c1ccc(NN=C2CCCCC2C2CCCCC2)c([N+](=O)[O-])c1 (stereo not drawn)	x	n	x	x	x
